Measurements: ChEMBL document CHEMBL4602672, “Isolation, Identification, and Decomposition of Antibacterial Dialkylresorcinols from a Chinese Pseudomonas aurantiaca Strain” (2020)
Active and inactive are the calls of the source. No cut-off for these calls is given here.

What was measured:
[1] = tested on: Enterococcus hirae; assay: Antibacterial activity against Enterococcus hirae ATCC 8043 assessed as reduction in microbial growth after 24 hrs by agar well diffusion assay; format: functional; conditions: ATCC 8043, 24 h
[2] = tested on: Bacillus subtilis; assay: Antibacterial activity against Bacillus subtilis ATCC 6633 assessed as reduction in microbial growth at 0.06 to 133 ug/ml after 24 hrs by agar well diffusion assay; format: functional, organism-based
Outline: (§1)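 Modified literature MIC protocol against ATCC pathogens. Antibiotics served as positive control and sterile water with DMSO (<5%) as negative control. For the related well-diffusion work, test samples were dissolved in sterile water with DMSO (<5%). MIC given in μg/mL.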

[3] = tested on: Staphylococcus epidermidis; assay: Antibacterial activity against Staphylococcus epidermidis ATCC 14990 assessed as reduction in microbial growth at 0.06 to 133 ug/ml after 24 hrs by agar well diffusion assay; format: functional, organism-based; outline: as §1
[4] = tested on: Streptococcus mutans; assay: Antibacterial activity against Streptococcus mutans ATCC 25175 assessed as reduction in microbial growth after 24 hrs by agar well diffusion assay; format: functional; conditions: ATCC 25175, 24 h
[5] = tested on: Staphylococcus aureus; assay: Antibacterial activity against Staphylococcus aureus ATCC 12600 assessed as reduction in microbial growth at 0.06 to 133 ug/ml after 24 hrs by agar well diffusion assay; format: functional, organism-based; outline: as §1
[6] = tested on: Bacillus subtilis; assay: Antibacterial activity against Bacillus subtilis ATCC 6633 assessed as reduction in microbial growth after 24 hrs by agar well diffusion assay; format: functional; conditions: ATCC 6633, 24 h
[7] = tested on: Staphylococcus aureus; assay: Antibacterial activity against Staphylococcus aureus ATCC 12600 assessed as reduction in microbial growth after 24 hrs by agar well diffusion assay; format: functional; conditions: ATCC 12600, 24 h
[8] = tested on: Staphylococcus epidermidis; assay: Antibacterial activity against Staphylococcus epidermidis ATCC 14990 assessed as reduction in microbial growth after 24 hrs by agar well diffusion assay; format: functional; conditions: ATCC 14990, 24 h
[9] = tested on: Streptococcus mutans; assay: Antibacterial activity against Streptococcus mutans ATCC 25175 assessed as reduction in microbial growth at 0.06 to 133 ug/ml after 24 hrs by agar well diffusion assay; format: functional, organism-based
[10] = tested on: Enterococcus hirae; assay: Antibacterial activity against Enterococcus hirae ATCC 8043 assessed as reduction in microbial growth at 0.06 to 133 ug/ml after 24 hrs by agar well diffusion assay; format: functional, organism-based; outline: as §1

SMILES	MIC [1] [mg/L]	Activity [2]	Activity [3]	MIC [4] [mg/L]	Activity [5]	MIC [6] [mg/L]	MIC [7] [mg/L]	MIC [8] [mg/L]	Activity [9]	Activity [10]
CCCCCCC1=C(O)C(=O)C(CCCCC)=CC1=O	133	inactive	inactive	66.7	inactive	33.4				
CN[C@H](CC(C)C)C(=O)N[C@H]1C(=O)N[C@@H](CC(N)=O)C(=O)N[C@H]2C(=O)N[C@H]3C(=O)N[C@H](C(=O)N[C@H](C(=O)O)c4cc(O)cc(O)c4-c4cc3ccc4O)[C@H](O)c3ccc(c(Cl)c3)Oc3cc2cc(c3O[C@@H]2O[C@H](CO)[C@@H](O)[C@H](O)[C@H]2O[C@H]2C[C@](C)(N)[C@H](O)[C@H](C)O2)Oc2ccc(cc2Cl)[C@H]1O [VANCOMYCIN]						1.1				
CCCCCCC(=O)C1(O)C=C(CCCCC)C(=O)O1 (stereo not given)	133			133		66.7	33.4	66.7		
Oc1ccc2nc3ccccc3nc2c1		inactive			inactive			33.4	inactive	inactive
CC1(C)S[C@@H]2[C@H](NC(=O)Cc3ccccc3)C(=O)N2[C@H]1C(=O)O [PENICILLIN G]				1.1			0.26	0.52		
CCCCCCC1=C(O)C(=O)C(CCCCC)=C(C2=C(CCCCC)C(=O)C(O)=C(CCCCCC)C2=O)C1=O			inactive	133		133	133			inactive
CC1(C)S[C@@H]2[C@H](NC(=O)[C@H](N)c3ccccc3)C(=O)N2[C@H]1C(=O)O [AMPICILLIN]	1.1									
CCCCCCCc1cc(O)c(CCCCCC)c(O)c1	33.4			33.4		66.7	1.1	8.3		
CCCCCCCC1=CC(=O)C(CCCCCC)=C(O)C1=O		inactive	inactive	133			133			inactive
CCCCCCC1=C(O)C(=O)C(CCCCC)=C(c2c(CCCCC)cc(O)c(CCCCCC)c2O)C1=O			inactive	133	inactive					inactive
CCCCCCc1c(O)cc(CCCCC)cc1O [RESORSTATIN]	4.2			4.2		8.4	4.2	4.2		
CCCCCCCC1=CC(O)(C(=O)CCCCCC)OC1=O (stereo not given)	66.7			133		33.4	16.7	33.4		
